# Measured values taken from ChEMBL document CHEMBL2046403, “Biochemical and pharmacological evaluation of 4-hydroxychromen-2-ones bearing polar C-3 substituents as anticoagulants” (Eur J Med Chem, 2012).
# Columns and labels:
# Plasma [1] = experiment: Anticoagulant activity in Wistar albino rat plasma assessed as international normalized ratio at 0.1 mg/kg, ip; format: functional; details: route intraperitoneal
# Outline: (§1)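 Adult Wistar rats (2.5 months, 220–250 g), three per compound and control, were given a single i.p. dose of 0.1 or 0.5 mg/kg in ethanol solution and sacrificed 24 h later. […] Plasma prothrombin time was measured by Quick method and reported in seconds and as INR, from at least three measurements.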
# Rattus norvegicus [2] = experiment: Hepatotoxicity in Wistar albino rat assessed as change in serum bilirubin level at 0.5 mg/kg, ip measured after 24 hrs; format: toxicity, organism-based; design: dose 0.5 mg/kg, route intraperitoneal; details: in vivo
# Rattus norvegicus [3] = experiment: Anticoagulant activity in Wistar rats in vivo assessed as prothrombin time
# Rattus norvegicus [4] = experiment: Hepatotoxicity in Wistar albino rat assessed as change in serum iron level at 0.5 mg/kg, ip measured after 24 hrs; format: toxicity, organism-based; design: dose 0.5 mg/kg, route intraperitoneal; details: in vivo
# Plasma [5] = experiment: Anticoagulant activity in Wistar albino rat plasma assessed as prothrombin time at 0.1 mg/kg, ip; format: functional; details: route intraperitoneal; outline: as §1
# Rattus norvegicus [6] = experiment: Hepatotoxicity in Wistar albino rat assessed as change in serum albumin level at 0.5 mg/kg, ip measured after 24 hrs; format: toxicity, organism-based; design: dose 0.5 mg/kg, route intraperitoneal; details: in vivo
# Plasma [7] = experiment: Anticoagulant activity in Wistar albino rat plasma assessed as fibrin time; format: functional
# Outline: (§2)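 Adult albino Wistar rats (2.5 months old, 220–250 g), three per compound and control. […] Fibrin time and fibrinogen were determined on plasma. Fibrinogen was quantified by biuret method at 540 nm. At least three measurements, reported with standard deviation.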
# Rattus norvegicus [8] = experiment: Hepatotoxicity in Wistar albino rat assessed as change in serum AST level at 0.5 mg/kg, ip measured after 24 hrs; format: toxicity, organism-based; design: dose 0.5 mg/kg, route intraperitoneal; details: in vivo
# Rattus norvegicus [9] = experiment: Hepatotoxicity in Wistar albino rat assessed as change in serum ALT level at 0.5 mg/kg, ip measured after 24 hrs; format: toxicity, organism-based; design: dose 0.5 mg/kg, route intraperitoneal; details: in vivo
# Plasma [10] = experiment: Anticoagulant activity in human plasma assessed as international normalized ratio at 1 mg/ml; format: functional
# Outline: (§3)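 Frozen human plasma (blood type A+) was used. Compounds were prepared at 1 mg/mL in a vehicle of 96% EtOH, 0.9% NaCl, 20% glycerol and phosphate buffer pH 7. Prothrombin time was measured by Quick method and reported in seconds and as INR, with SD from at least three measurements.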
# Rattus norvegicus [11] = experiment: Hepatotoxicity in Wistar albino rat assessed as change in serum ALP level at 0.5 mg/kg, ip measured after 24 hrs; format: toxicity, organism-based; design: dose 0.5 mg/kg, route intraperitoneal; details: in vivo
# Plasma [12] = experiment: Anticoagulant activity in Wistar albino rat plasma assessed as international normalized ratio at 0.5 mg/kg, ip; format: functional; details: route intraperitoneal; outline: as §1
# Plasma [13] = experiment: Anticoagulant activity in Wistar albino rat plasma assessed as prothrombin time at 0.5 mg/kg, ip; format: functional; details: route intraperitoneal
# Outline: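 Adult Wistar rats (2.5 months, 220–250 g), three per compound and control, were given a single i.p. dose of 0.1 or 0.5 mg/kg in ethanol solution and sacrificed 24 h later. Plasma prothrombin time was measured by Quick method and reported in seconds and as INR, from at least three measurements.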
# Rattus norvegicus [14] = experiment: Hepatotoxicity in Wistar albino rat assessed as change in serum gamma-GT level at 0.5 mg/kg, ip measured after 24 hrs; format: toxicity, organism-based; design: dose 0.5 mg/kg, route intraperitoneal; details: in vivo
# Plasma [15] = experiment: Anticoagulant activity in Wistar albino rat plasma assessed as fibrinogen level; format: functional; outline: as §2
# Rattus norvegicus [16] = experiment: Hepatotoxicity in Wistar albino rat assessed as change in serum protein level at 0.5 mg/kg, ip measured after 24 hrs; format: toxicity, organism-based; design: dose 0.5 mg/kg, route intraperitoneal; details: in vivo
# Plasma [17] = experiment: Anticoagulant activity in human plasma assessed as prothrombin time at 1 mg/ml; format: functional; outline: as §3
# Rattus norvegicus [18] = experiment: Hepatotoxicity in Wistar albino rat assessed as change in serum AST level at 0.5 mg/kg, ip measured after 24 hrs relative to untreated control; format: toxicity, organism-based; design: dose 0.5 mg/kg, route intraperitoneal; details: in vivo
# Outline: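 Serum AST was measured 24 h after a single 0.5 mg/kg i.p. dose (ethanol solution) in Wistar rats, three per group, by IFCC UV kinetic method at 340 nm. Activity was expressed as fold of the negative (96% ethanol) control, and compared by one-way ANOVA with post-hoc tests.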
# Rattus norvegicus [19] = experiment: Hepatotoxicity in Wistar albino rat assessed as change in serum gamma-GT level at 0.5 mg/kg, ip administered for 5 days measured after second compound dose; format: toxicity, organism-based; design: dose 0.5 mg/kg, route intraperitoneal; details: in vivo, 120 h
# Rattus norvegicus [20] = experiment: Drug metabolism in Wistar albino rat assessed as coumarin-7-glucuronide level in urine at 1 mg/kg, ip measured after 72 hrs by GC/MS analysis; details: in vivo
# Plasma [21] = experiment: Anticoagulant activity in Wistar albino rat plasma assessed as prothrombin time at 0.5 mg/kg/day, ip administered for 5 days measured after second dose; format: functional; details: route intraperitoneal
# Outline: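 Wistar rats, three per group, were dosed i.p. at 0.5 mg/kg per day over five days in ethanol solution and sacrificed on day six. Plasma prothrombin time was measured by Quick method after the second 0.5 mg/kg administration, reported in seconds and INR. Where animals were dosed more than once, PTs were averaged.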
# Rattus norvegicus [22] = experiment: Hepatotoxicity in Wistar albino rat assessed as change in serum AST level at 0.5 mg/kg/day, ip administered for 5 days measured after second compound dose; details: in vivo, 120 h
# Rattus norvegicus [23] = experiment: Hepatotoxicity in Wistar albino rat assessed as change in serum ALT level at 0.5 mg/kg/day, ip administered for 5 days measured after second compound dose; details: in vivo, 120 h
# Plasma [24] = experiment: Anticoagulant activity in Wistar albino rat plasma assessed as prothrombin time at 0.5 mg/kg, ip relative to warfarin; format: functional; details: route intraperitoneal
# Outline: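 Rats (Wistar, 220–250 g, n=3 per group) were dosed i.p. with 0.5 mg/kg compound in ethanol solution. Prothrombin time was measured in plasma by Quick method and expressed as fold of the matching control value. […] Groups were compared by one-way ANOVA with Dunnett T3 or Bonferroni post-hoc tests.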
# Rattus norvegicus [25] = experiment: Hepatotoxicity in Wistar albino rat assessed as change in serum iron level at 0.5 mg/kg/day, ip administered for 5 days measured after second compound dose; format: toxicity, organism-based; design: route intraperitoneal; details: in vivo, 120 h
# Rattus norvegicus [26] = experiment: Drug metabolism in Wistar albino rat assessed as 7-hydroxycoumarin level in urine at 1 mg/kg, ip measured after 72 hrs by GC/MS analysis; details: in vivo
# Plasma [27] = experiment: Anticoagulant activity in Wistar albino rat plasma assessed as fibrinogen level at 0.5 mg/kg/day, ip administered for 5 days; format: functional; details: route intraperitoneal
# Outline: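 Wistar rats (220–250 g), three per group, got one i.p. dose of 0.5 mg/kg per day for five days and were sacrificed on day six. […] Plasma fibrinogen was measured by biuret method at 540 nm.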
smiles,measurement,setting,value
O=c1oc2ccccc2c(O)c1-c1csc(Nc2ccc([N+](=O)[O-])cc2)n1,Ratio,Plasma [1],0.65
same,Activity,Rattus norvegicus [2],1.7 µmol/L
same,IC50,Rattus norvegicus [3],2340 µM
same,Activity,Rattus norvegicus [4],14.8 µmol/L
same,PT,Plasma [5],8.1 s
same,Activity,Rattus norvegicus [6],37.2 g/L
same,Time,Plasma [7],33.7 s
same,Activity,Rattus norvegicus [8],264.4 U/L
same,Activity,Rattus norvegicus [9],68.7 U/L
same,Ratio,Plasma [10],2.44
same,Activity,Rattus norvegicus [11],204 U/L
same,Ratio,Plasma [12],0.68
same,PT,Plasma [13],9.1 s
same,Activity,Rattus norvegicus [14],3.8 U/L
same,Activity,Plasma [15],1.8 g/L
same,Activity,Rattus norvegicus [16],63 g/L
same,PT,Plasma [17],25 s
Cc1cccc(Nc2nc(-c3c(O)c4ccccc4oc3=O)cs2)c1,Activity,Rattus norvegicus [2],1.8 µmol/L
same,fold change (FC),Rattus norvegicus [18],1.68
same,Activity,Rattus norvegicus [19],3 U/L
same,Drug metabolism,Rattus norvegicus [20],Active
same,PT,Plasma [21],28.1 s
same,AST,Rattus norvegicus [22],175.5 U/L
same,IC50,Rattus norvegicus [3],69.2 µM
same,ALT,Rattus norvegicus [23],62.4 U/L
same,Activity,Rattus norvegicus [4],28.4 µmol/L
same,PT,Plasma [5],9.6 s
same,Activity,Plasma [24],79.51%
same,Activity,Rattus norvegicus [6],41.9 g/L
same,Time,Plasma [7],27.6 s
same,Activity,Rattus norvegicus [8],284.6 U/L
same,Activity,Rattus norvegicus [9],67.3 U/L
same,Activity,Rattus norvegicus [11],172 U/L
same,PT,Plasma [13],9.7 s
same,Activity,Rattus norvegicus [14],2.2 U/L
same,Activity,Rattus norvegicus [25],17.3 µmol/L
same,Activity,Plasma [15],2 g/L
same,Activity,Rattus norvegicus [16],66.2 g/L
same,Drug metabolism,Rattus norvegicus [26],Active
same,PT,Plasma [17],25 s
same,Activity,Plasma [27],1.2 g/L
O=C(O)CCCCNc1nc(-c2c(O)c3ccccc3oc2=O)cs1,Ratio,Plasma [1],0.64
same,Activity,Rattus norvegicus [2],1.2 µmol/L
same,IC50,Rattus norvegicus [3],933 µM
same,Activity,Rattus norvegicus [4],27.4 µmol/L
same,PT,Plasma [5],8 s
same,Activity,Rattus norvegicus [6],35.4 g/L
same,Time,Plasma [7],23.9 s
same,Activity,Rattus norvegicus [8],231.5 U/L
same,Activity,Rattus norvegicus [9],52.6 U/L
same,Ratio,Plasma [10],2.1
same,Activity,Rattus norvegicus [11],246 U/L
same,Ratio,Plasma [12],0.67
same,PT,Plasma [13],10 s
same,Activity,Rattus norvegicus [14],3.5 U/L
same,Activity,Plasma [15],2.5 g/L
same,Activity,Rattus norvegicus [16],71.5 g/L
same,PT,Plasma [17],22 s
CCN(CC)c1nc(-c2c(O)c3ccccc3oc2=O)cs1,Ratio,Plasma [1],0.64
same,Activity,Rattus norvegicus [2],2 µmol/L
same,IC50,Rattus norvegicus [3],933 µM
same,Activity,Rattus norvegicus [4],25 µmol/L
same,PT,Plasma [5],8 s
same,Activity,Rattus norvegicus [6],36.7 g/L
same,Time,Plasma [7],44.9 s
same,Activity,Rattus norvegicus [8],254.8 U/L
same,Activity,Rattus norvegicus [9],64.7 U/L
same,Ratio,Plasma [10],1.75
same,Activity,Rattus norvegicus [11],192 U/L
same,Ratio,Plasma [12],0.67
same,PT,Plasma [13],10 s
same,Activity,Rattus norvegicus [14],4.4 U/L
same,Activity,Plasma [15],1.4 g/L
same,Activity,Rattus norvegicus [16],63.2 g/L
same,PT,Plasma [17],18.5 s
Cc1ccccc1Nc1nc(-c2c(O)c3ccccc3oc2=O)cs1,Ratio,Plasma [1],0.68
same,Activity,Rattus norvegicus [2],1.8 µmol/L
same,IC50,Rattus norvegicus [3],5370 µM
same,Activity,Rattus norvegicus [4],29.2 µmol/L
same,PT,Plasma [5],8.1 s
same,Activity,Rattus norvegicus [6],36.3 g/L
same,Time,Plasma [7],28.7 s
same,Activity,Rattus norvegicus [8],263.4 U/L
same,Activity,Rattus norvegicus [9],59.5 U/L
same,Ratio,Plasma [10],1.7
same,Activity,Rattus norvegicus [11],318 U/L
same,Ratio,Plasma [12],0.68
same,PT,Plasma [13],8.1 s
same,Activity,Rattus norvegicus [14],3.6 U/L
same,Activity,Plasma [15],2.1 g/L
same,Activity,Rattus norvegicus [16],69.2 g/L
same,PT,Plasma [17],18.1 s
O=c1oc2ccccc2c(O)c1-c1csc(Nc2cccc3ccccc23)n1,Ratio,Plasma [1],0.94
same,Activity,Rattus norvegicus [2],2 µmol/L
same,IC50,Rattus norvegicus [3],589 µM
same,Activity,Rattus norvegicus [4],24.6 µmol/L
same,PT,Plasma [5],9.2 s
same,Activity,Rattus norvegicus [6],41.3 g/L
same,Time,Plasma [7],33.2 s
same,Activity,Rattus norvegicus [8],345.3 U/L
same,Activity,Rattus norvegicus [9],85 U/L
same,Ratio,Plasma [10],2.7
same,Activity,Rattus norvegicus [11],210 U/L
same,Ratio,Plasma [12],0.94
same,PT,Plasma [13],9.7 s
same,Activity,Rattus norvegicus [14],4.3 U/L
same,Activity,Plasma [15],1.9 g/L
same,Activity,Rattus norvegicus [16],72.8 g/L
same,PT,Plasma [17],27.5 s
